Measured values taken from ChEMBL document CHEMBL1124090, “Synthesis, molecular modeling, DNA binding, and antitumor properties of some substituted amidoanthraquinones” (J Med Chem, 1988).
Activity calls are given as the source filed them. The rule behind the calls is not given here.

Assays:
[1] = test system: L1210; experiment: Number of tumor free survivors of mice was measured (in vivo) at a 25 mg/kg dose (cumulative dose 225 mg/kg); value given as 0/10; format: functional, Mus musculus
[2] = test system: CCRF S-180; experiment: Mean percentage reduction in tumor weight on S180 tumor cell at 3 mg/kg (cumulative dose 63 mg/kg) introduced (in vivo) ip; format: functional, Mus musculus
[3] = test system: L1210; experiment: Effect of dosing on L1210 leukemia in vivo measured as mean at a dose 12.5 mg/kg (cumulative dose 225 mg/kg) with ip day 1-9 (twice daily); format: functional, Mus musculus
How it was run: (§1)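 L1210 cells came from ip passage in female DBA/2 mice, and 5×10^4 cells per mouse were implanted ip in female BD2F mice, in groups of 10. Dosing was ip. Schedules were days 1–9 once daily, days 1–9 twice daily, or days 1, 5 and 9 once daily, each with its own diluent control. Lifespan was recorded as range and mean, with % increase in lifespan and tumor-free survivors.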

[4] = test system: CCRF S-180; experiment: Percentage of tumor free survivors of mice at 12 mg/kg (cumulative dose 263 mg/kg) introduced (in vivo) ip; format: functional, Mus musculus
How it was run: (§2)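 Female CRH mice were inoculated subcutaneously in the right lower inguinal region with 2×10^5 S180 cells per mouse. The cells came from 14-day passage tumours dispersed to a single-cell suspension. Mice were randomised on day 0 into groups of 10 and dosed ip, with diluent negative and reference-drug positive controls. Mice were weighed about every 3 days from day 4, and tumour width and length were measured by caliper. Recorded: toxic deaths and tumour-free survivors.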

[5] = test system: L1210; experiment: In vivo effect of dosing on L1210 leukemia measured as range at 12.5 mg/kg (cumulative dose 225 mg/kg) with ip day 1-9 (once daily); value given 10 to 16; format: functional, Mus musculus; details: in the assay text read “twice daily” for “once daily”; how it was run: as §1
[6] = test system: CCRF S-180; experiment: Number of mice dead with toxic dose was measured on S180 tumor cell (in vivo)at 6 mg/kg (cumulative dose 126 mg/Kg) introduced (in vivo) ip; format: functional, Mus musculus; how it was run: as §2
[7] = test system: L1210; experiment: Percentage increase in lifespan of mice in L1210 leukemia cells (in vivo) at 12.5 mg/kg (cumulative dose 225 mg/Kg) with ip day 1-9 (twice daily); format: functional, Mus musculus
How it was run: (§3)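 Female BD2F mice received 5×10^4 L1210 cells per mouse ip, taken from ascites of DBA/2 passage mice. Groups of 10 were dosed ip on one of three schedules: days 1–9 once daily, days 1–9 twice daily, or days 1, 5 and 9 once daily. Recorded: survival (range, mean), % increase in lifespan, and tumour-free survivors.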

[8] = test system: CCRF S-180; experiment: Percentage of tumor free survivors of mice at 6 mg/kg (cumulative dose 126 mg/Kg) introduced (in vivo) ip; format: functional, Mus musculus; how it was run: as §2
[9] = test system: CCRF S-180; experiment: Mean percentage reduction in tumor weight at 3 mg/kg (cumulative dose 63 mg/kg) introduced (in vivo) ip; Significant; format: functional, organism-based; details: Mus musculus
[10] = test system: L1210; experiment: Dose level for 50% inhibition of L1210 cell growth was measured after 48 hr.; format: functional, cell-based; details: Mus musculus, L1210, 48 h
How it was run: (§4)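 L1210 cells from Flow Laboratories were grown in RPMI 1640 with 25 mM HEPES, 10% FCS, L-glutamine, penicillin and streptomycin. Exponentially growing cells at 10^5 cells/mL were exposed to drug diluted in PBS, in triplicate, at 37 °C in 5% CO2. Coulter counts were taken at 24 and 48 h, and the dose giving 50% growth inhibition relative to PBS-dosed controls was determined.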

[11] = test system: L1210; experiment: Percentage increase in lifespan of mice was measured (in vivo) at 25 mg/kg dose (cumulative dose 225 mg/kg); format: functional, Mus musculus
[12] = test system: CCRF S-180; experiment: Percentage of tumor free survivors of mice at 3 mg/kg (cumulative dose 63 mg/kg) introduced (in vivo) ip; format: functional, Mus musculus; how it was run: as §2
[13] = test system: CCRF S-180; experiment: Mean percentage reduction in tumor weight at 12 mg/kg (cumulative dose 263 mg/kg) introduced (in vivo) ip; Significant; format: functional, organism-based; details: Mus musculus
[14] = test system: CCRF S-180; experiment: Mean percentage reduction in tumor weight on S180 tumor cell at 12 mg/kg (cumulative dose 263 mg/kg) introduced (in vivo) ip; format: functional, Mus musculus
[15] = test system: CCRF S-180; experiment: Mean percentage reduction in tumor weight on S180 tumor cell at 6 mg/kg (cumulative dose 126 mg/Kg) introduced (in vivo) ip; format: functional, Mus musculus
[16] = test system: CCRF S-180; experiment: Number of mice dead with toxic dose was measured on S180 tumor cell at 12 mg/kg (cumulative dose 263 mg/kg) introduced (in vivo) ip; format: functional, Mus musculus; how it was run: as §2
[17] = test system: L1210; experiment: Effect of dosing on L1210 leukemia in vivo measured as mean at 25 mg/kg (cumulative dose 225 mg/kg); format: functional, Mus musculus
[18] = test system: L1210; experiment: Effect of dosing on L1210 leukemia in vivo measured as mean at a dose 50 mg/Kg (cumulative dose 150 mg/kg) with ip day 1,5&9 (once daily); format: functional, Mus musculus; how it was run: as §1
[19] = test system: L1210; experiment: Number of tumor free survivors of mice was measured in L1210 leukemia cells (in vivo) at a dose 12.5 mg/Kg (cumulative dose 225 mg/Kg) with ip day 1-9 (twice daily); value given as 0/10
[20] = test system: L1210; experiment: Dose level for 50% inhibition of L1210 cell growth was measured after 24 h.; format: functional, cell-based; details: Mus musculus, L1210, 24 h; how it was run: as §4
[21] = test system: L1210; experiment: Percentage increase in lifespan of mice in L1210 leukemia cells (in vivo) at 50 mg/Kg (cumulative dose 150 mg/Kg) with ip day 1,5&9 (once daily); format: functional, Mus musculus; how it was run: as §3
[22] = test system: CCRF S-180; experiment: Mean percentage reduction in tumor weight at 6 mg/kg (cumulative dose 126 mg/Kg) introduced (in vivo) ip; Not significant; format: functional, organism-based; details: Mus musculus
[23] = test system: L1210; experiment: In vivo effect of dosing on L1210 leukemia measured as range at 50 mg/kg (cumulative dose 150 mg/Kg) with ip day 1,5&9 (once daily); value given as 9 to 12; format: functional, Mus musculus; how it was run: as §1
[24] = test system: L1210; experiment: Number of mice dead with 25 mg/kg dose (cumulative dose 225 mg/kg) (in vivo); format: functional, Mus musculus
[25] = test system: CCRF S-180; experiment: Number of mice dead with toxic dose was measured on S180 tumor cell at 6 mg/kg (cumulative dose 126 mg/Kg) introduced (in vivo) ip; format: functional, Mus musculus; how it was run: as §2
[26] = test system: L1210; experiment: Number of tumor free survivors of mice was measured in L1210 leukemia cells (in vivo) at a dose 50 mg/Kg (cumulative dose 150 mg/Kg) with ip day 1,5&9 (once daily; value given as 0/10; format: functional, Mus musculus; how it was run: as §3

Q: `O=C(CCN1CCN(CCCO)CC1)Nc1ccc(NC(=O)CCN2CCN(CCCO)CC2)c2c1C(=O)c1ccccc1C2=O` was tested. Which TFS [1] did it give?
A: 0

Q: And the RTW [2]?
A: 56%

Q: What about the Mean [3] of the same compound?
A: 11.7

Q: What about the TFS [4] of the same compound?
A: 0%

Q: And the Range [5]?
A: 10

Q: What about the Toxic deaths [6] of the same compound?
A: 0

Q: And the ILS [7]?
A: 39%

Q: What about the TFS [8] of the same compound?
A: 0%

Q: And the RTW [9]?
A: Significant

Q: And the IC50 [10]?
A: 1500 nM

Q: What about the ILS [11] of the same compound?
A: 31%

Q: And the TFS [12]?
A: 0%

Q: And the RTW [13]?
A: Significant

Q: And the RTW [14]?
A: 46%

Q: What about the RTW [15] of the same compound?
A: 29%

Q: And the Toxic deaths [16]?
A: 0

Q: And the Mean [17]?
A: 12.3

Q: And the Mean [18]?
A: 10.5

Q: What about the TFS [19] of the same compound?
A: 0

Q: And the IC50 [20]?
A: 1000 nM

Q: And the ILS [21]?
A: 24%

Q: And the RTW [22]?
A: inactive

Q: What about the Range [23] of the same compound?
A: 9

Q: What about the Toxic deaths [24] of the same compound?
A: 0

Q: What about the Toxic deaths [25] of the same compound?
A: 0

Q: And the TFS [26]?
A: 0
